Test results reported in ChEMBL document CHEMBL1128270 (J Med Chem, 1995).

Assays:
[1] = target: D(2) dopamine receptor (Rattus norvegicus, UniProt P61169); assay: The compound was evaluated for the binding affinity towards Dopamine receptor D2 binding site using [3H]spiroperidol.
Method in brief: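 IC50 came from 7–9 drug concentrations in triplicate, over 2–4 independent experiments, analysed with EBDA. Specific binding exceeded 75% of total.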

[2] = target: T1, Adrenergic receptor alpha-1 (Rattus norvegicus, UniProt P15823+P23944+P43140); assay: In vitro binding affinity measured on alpha-1 adrenergic receptor using [3H]prazosin as radioligand.; format: protein assay
T1 sequence (P15823 whole entry): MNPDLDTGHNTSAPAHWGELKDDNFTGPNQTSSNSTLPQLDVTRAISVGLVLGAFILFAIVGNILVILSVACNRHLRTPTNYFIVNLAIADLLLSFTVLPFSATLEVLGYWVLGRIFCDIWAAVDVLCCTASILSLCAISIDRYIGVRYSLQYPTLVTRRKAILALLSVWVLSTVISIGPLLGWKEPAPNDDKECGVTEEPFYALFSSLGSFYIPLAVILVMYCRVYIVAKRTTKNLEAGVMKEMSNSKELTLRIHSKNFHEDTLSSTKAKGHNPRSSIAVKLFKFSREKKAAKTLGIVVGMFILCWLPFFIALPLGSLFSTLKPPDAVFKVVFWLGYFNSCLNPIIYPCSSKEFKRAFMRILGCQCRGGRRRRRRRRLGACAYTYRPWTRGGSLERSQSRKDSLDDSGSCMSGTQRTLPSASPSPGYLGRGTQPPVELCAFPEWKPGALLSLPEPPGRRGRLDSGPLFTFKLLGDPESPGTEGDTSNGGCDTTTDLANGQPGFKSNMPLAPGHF
T1 sequence (P23944 whole entry): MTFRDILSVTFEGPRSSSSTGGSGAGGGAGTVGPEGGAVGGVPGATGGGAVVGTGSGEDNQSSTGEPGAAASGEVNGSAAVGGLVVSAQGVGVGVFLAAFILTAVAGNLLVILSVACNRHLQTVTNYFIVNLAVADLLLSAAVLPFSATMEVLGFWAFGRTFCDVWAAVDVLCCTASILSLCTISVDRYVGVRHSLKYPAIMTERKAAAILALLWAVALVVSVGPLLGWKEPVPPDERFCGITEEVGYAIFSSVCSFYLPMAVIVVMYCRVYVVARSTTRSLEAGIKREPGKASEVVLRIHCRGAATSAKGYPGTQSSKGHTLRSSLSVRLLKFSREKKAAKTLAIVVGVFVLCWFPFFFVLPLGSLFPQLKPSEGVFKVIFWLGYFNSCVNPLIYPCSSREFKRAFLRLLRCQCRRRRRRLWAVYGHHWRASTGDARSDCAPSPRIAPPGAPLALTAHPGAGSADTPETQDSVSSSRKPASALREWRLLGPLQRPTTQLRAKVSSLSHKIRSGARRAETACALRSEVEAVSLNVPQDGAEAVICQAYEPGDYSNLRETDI
T1 sequence (P43140 whole entry): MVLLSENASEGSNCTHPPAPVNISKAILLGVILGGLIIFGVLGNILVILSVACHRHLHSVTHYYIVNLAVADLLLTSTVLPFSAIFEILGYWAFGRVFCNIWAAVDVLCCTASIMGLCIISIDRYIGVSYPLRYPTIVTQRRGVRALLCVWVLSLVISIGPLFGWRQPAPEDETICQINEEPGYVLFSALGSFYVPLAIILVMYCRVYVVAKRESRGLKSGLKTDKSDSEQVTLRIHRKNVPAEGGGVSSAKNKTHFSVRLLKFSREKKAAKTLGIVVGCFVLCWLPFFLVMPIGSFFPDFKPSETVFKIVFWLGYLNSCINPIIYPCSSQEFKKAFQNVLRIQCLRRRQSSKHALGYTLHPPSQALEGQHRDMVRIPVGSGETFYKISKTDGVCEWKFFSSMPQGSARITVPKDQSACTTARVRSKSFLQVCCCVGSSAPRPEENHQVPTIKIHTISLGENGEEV

[3] = tested on: Dopamine D2 receptor and serotonin 1a receptor (Rattus norvegicus); assay: Selectivity as the ratio of IC50 value against D-2 receptor to that of 5-hydroxytryptamine 1A receptor
[4] = target: T2, 5-hydroxytryptamine receptor 1A (Rattus norvegicus, UniProt P19327); assay: In vitro binding affinity measured on serotonin 5-hydroxytryptamine 1A receptor using [3H]8-OH-DPAT as radioligand.
T2 sequence (P19327 whole entry): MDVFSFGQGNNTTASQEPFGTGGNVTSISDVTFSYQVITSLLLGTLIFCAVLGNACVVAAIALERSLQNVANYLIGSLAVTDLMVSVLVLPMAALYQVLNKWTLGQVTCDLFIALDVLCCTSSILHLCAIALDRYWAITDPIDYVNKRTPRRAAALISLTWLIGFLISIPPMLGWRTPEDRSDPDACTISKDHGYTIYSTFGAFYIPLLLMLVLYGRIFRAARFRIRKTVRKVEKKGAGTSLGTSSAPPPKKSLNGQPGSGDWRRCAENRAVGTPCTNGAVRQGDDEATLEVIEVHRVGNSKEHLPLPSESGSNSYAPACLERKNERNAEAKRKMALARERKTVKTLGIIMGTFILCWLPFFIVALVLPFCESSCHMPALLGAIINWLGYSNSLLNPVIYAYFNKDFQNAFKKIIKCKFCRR

[5] = Selectivity as the ratio of IC50 value against alpha-1 receptor to that of 5-hydroxytryptamine 1A receptor
Method in brief: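 Ratio of the α1 IC50 to the 5-HT1A IC50 ([3H]-8-OH-DPAT, rat cortex). For α1, male Sprague-Dawley rat cortex membranes were prepared in 50 mM Tris-HCl pH 7.7 with 10 μM pargyline and 0.1% ascorbate.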

Chain of D(2) dopamine receptor (P61169 whole entry): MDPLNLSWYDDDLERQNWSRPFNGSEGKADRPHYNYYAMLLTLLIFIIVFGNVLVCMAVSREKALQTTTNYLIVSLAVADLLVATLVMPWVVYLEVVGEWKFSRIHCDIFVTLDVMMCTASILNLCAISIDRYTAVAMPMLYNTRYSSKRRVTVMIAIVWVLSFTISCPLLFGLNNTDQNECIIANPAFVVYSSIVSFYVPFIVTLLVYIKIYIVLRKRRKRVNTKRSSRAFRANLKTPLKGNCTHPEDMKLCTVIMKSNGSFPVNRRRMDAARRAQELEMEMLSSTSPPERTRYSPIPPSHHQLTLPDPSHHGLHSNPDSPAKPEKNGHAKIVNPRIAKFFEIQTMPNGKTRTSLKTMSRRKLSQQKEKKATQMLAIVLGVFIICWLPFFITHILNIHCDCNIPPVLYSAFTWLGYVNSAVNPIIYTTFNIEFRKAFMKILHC

## COc1ccc2c(c1)C(NCCN1CCN(c3ccccc3OC)CC1)CCC2 (stereo not given)
[1]
  IC50: 1200 nM
[2]
  IC50: 1960 nM
[3]
  Selectivity: 30
[4]
  IC50: 40.3 nM
[5]
  Selectivity: 49
